Among the data in ChEMBL document CHEMBL1156308 (J Med Chem, 2010) are concentration values, retold here.

Series [1] is described as follows: Biodistribution in iv dosed monkey brain after 6 hrs. The class given is ADME, organism-based, Macaca mulatta. Conditions: rhesus monkey, read-out: Drug uptake.
Series [2] is described as follows: Biodistribution in baboon kidney medulla at 85 mg, iv after 15 mins. It is filed as ADME, organism-based. The settings on record: papio hamadryas, read-out: Drug uptake. The procedure, abridged:
(§1)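 The [11C]-labeled drug was given as an i.v. micro dose via a radial arm vein to anesthetized baboons (ketamine 10 mg/kg i.m.; O2/N2O/isoflurane 1–4%), then torso PET. Organ TACs came from manually drawn ROIs and are reported as %ID/cc. µg/ml was estimated assuming a 5 mg/kg dose, a 17 kg baboon, and that the positron signal is intact drug.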

Series [3] in a line: Biodistribution in baboon kidney cortex at 85 mg, iv after 90 mins. The class given is ADME, organism-based. Conditions: papio hamadryas, read-out: Drug uptake.
The nature of series [4]: Biodistribution in baboon whole brain at 85 mg, iv after 90 mins. The class given is ADME, organism-based. Conditions: papio hamadryas, read-out: Drug uptake. The procedure, abridged: (§2)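 Brain PET ran 90 min after i.v. [11C]-labelled drug in anaesthetised baboons. Whole-brain regions of interest gave time-activity curves in %ID/cc. µg/ml values were estimated from baboon weight (17 kg) and the recommended human daily dose per kg, assuming signal comes from intact drug.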

Series [5] can be described thus: Biodistribution in baboon lung at 85 mg, iv after 60 mins. The class given is ADME, organism-based. Conditions: papio hamadryas, read-out: Drug uptake.
A short description of series [6]: Biodistribution in baboon heart at 85 mg, iv after 60 mins. The class given is ADME, organism-based. Conditions: papio hamadryas, read-out: Drug uptake.
Series [7] is described as follows: Biodistribution in baboon plasma at 85 mg, iv after 90 mins. Conditions: papio hamadryas, read-out: Drug uptake. The class given is ADME, organism-based. A digest of the protocol:
(§3)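 Anaesthetised baboons received [11C]-labelled drug i.v. (radial arm vein) by PET protocol. Arterial blood was drawn from a popliteal catheter every 5 s for 2 min, then at 2–90 min. Plasma activity is given as %ID/cc. µg/ml values were estimated from the human daily dose per kg scaled to a 17 kg baboon, assuming signal comes from intact drug.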

A short description of series [8]: Biodistribution in baboon plasma at 85 mg, iv after 60 mins. It is filed as ADME, organism-based. Conditions: papio hamadryas, read-out: Drug uptake. A digest of the protocol: as §3
Series [9] in a line: Biodistribution in baboon lung at 85 mg, iv after 30 mins. The class given is ADME, organism-based. The settings on record: papio hamadryas, read-out: Drug uptake.
Series [10] in a line: Biodistribution in baboon kidney medulla at 85 mg, iv after 60 mins. The class given is ADME, organism-based. The settings on record: papio hamadryas, read-out: Drug uptake. A digest of the protocol: as §1
A short description of series [11]: Biodistribution in baboon kidney cortex at 85 mg, iv after 15 mins. It is filed as ADME, organism-based. Conditions: papio hamadryas, read-out: Drug uptake.
Series [12] can be described thus: Biodistribution in baboon kidney medulla at 85 mg, iv after 90 mins. The class given is ADME, organism-based. Conditions: papio hamadryas, read-out: Drug uptake. The procedure, abridged:
as §1

A short description of series [13]: Biodistribution in baboon liver at 85 mg, iv after 30 mins. Conditions: papio hamadryas, read-out: Drug uptake. The class given is ADME, organism-based.
Series [14] is described as follows: Biodistribution in baboon liver at 85 mg, iv after 90 mins. The class given is ADME, organism-based. The settings on record: papio hamadryas, read-out: Drug uptake.
Series [15] in a line: Biodistribution in baboon kidney medulla at 85 mg, iv after 30 mins. The settings on record: papio hamadryas, read-out: Drug uptake. It is filed as ADME, organism-based. A digest of the protocol:
as §1

Series [16] in a line: Biodistribution in baboon heart at 85 mg, iv after 30 mins. It is filed as ADME, organism-based. Conditions: papio hamadryas, read-out: Drug uptake.
A short description of series [17]: Biodistribution in baboon whole brain at 85 mg, iv after 60 mins. The class given is ADME, organism-based. Conditions: papio hamadryas, read-out: Drug uptake. A digest of the protocol:
as §2

Series [18] in a line: Biodistribution in baboon liver at 85 mg, iv after 15 mins. It is filed as ADME, organism-based. The settings on record: papio hamadryas, read-out: Drug uptake.
The nature of series [19]: Biodistribution in baboon lung at 85 mg, iv after 15 mins. It is filed as ADME, organism-based. Conditions: papio hamadryas, read-out: Drug uptake.
Series [20] can be described thus: Biodistribution in baboon kidney cortex at 85 mg, iv after 60 mins. The class given is ADME, organism-based. The settings on record: papio hamadryas, read-out: Drug uptake.
The nature of series [21]: Biodistribution in baboon liver at 85 mg, iv after 60 mins. The settings on record: papio hamadryas, read-out: Drug uptake. It is filed as ADME, organism-based.
Series [22] can be described thus: Biodistribution in baboon heart at 85 mg, iv after 90 mins. The class given is ADME, organism-based. Conditions: papio hamadryas, read-out: Drug uptake.
Series [23] can be described thus: Biodistribution in baboon plasma at 85 mg, iv after 30 mins. Conditions: papio hamadryas, read-out: Drug uptake. It is filed as ADME, organism-based. The procedure, abridged:
as §3

The nature of series [24]: Biodistribution in baboon kidney cortex at 85 mg, iv after 30 mins. The class given is ADME, organism-based. Conditions: papio hamadryas, read-out: Drug uptake.
Series [25] is described as follows: Biodistribution in baboon lung at 85 mg, iv after 90 mins. The settings on record: papio hamadryas, read-out: Drug uptake. The class given is ADME, organism-based.
Series [26] is described as follows: Biodistribution in baboon whole brain at 85 mg, iv after 30 mins. The class given is ADME, organism-based. The settings on record: papio hamadryas, read-out: Drug uptake. A digest of the protocol:
as §2

Series [27] in a line: Biodistribution in baboon heart at 85 mg, iv after 15 mins. It is filed as ADME, organism-based. Conditions: papio hamadryas, read-out: Drug uptake.
Series [28] in a line: Biodistribution in baboon plasma at 85 mg, iv after 15 mins. It is filed as ADME, organism-based. Conditions: papio hamadryas, read-out: Drug uptake. A digest of the protocol:
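Anesthetised baboons (ketamine 10 mg/kg i.m.; oxygen, nitrous oxide and isoflurane 1–4% during scanning) got a micro dose of [11C]-labelled drug i.v. via a radial arm vein; arterial blood was sampled serially over 90 min. Plasma %ID/cc was converted to µg/ml from the listed dose over a 17 kg baboon, assuming the signal is intact drug.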

Series [29] in a line: Biodistribution in mouse whole brain at 10 mg/kg, sc after 30 mins. The class given is ADME, organism-based. More on the design: dose 10 mg/kg, route subcutaneous. The settings on record: read-out: Drug uptake.
The nature of series [30]: Biodistribution in mouse whole brain at 10 mg/kg, sc after 60 mins. It is filed as ADME, organism-based. Conditions: read-out: Drug uptake. More on the design: dose 10 mg/kg, route subcutaneous.

As to `CO[C@H]1/C=C/O[C@@]2(C)Oc3c(C)c(O)c4cc(c(/C=N/N5CCN([14CH3])CC5)c(O)c4c3C2=O)NC(=O)/C(C)=C\C=C\C(C)[C@H](O)[C@@H](C)[C@@H](O)[C@@H](C)[C@H](OC(C)=O)[C@@H]1C` (stereo not given in full), in series [1], the concentration at 6 h turned out to be 870 ng/g.

As to `NN[11C](=O)c1ccncc1`, the concentration at 0.25 h in [2] stood at 18900 ng/mL; in series [11], 15100 ng/mL; in series [18], 12500 ng/mL; in [19], 7720 ng/mL; in [27], 8720 ng/mL; in series [28], 3760 ng/mL. Moreover, the concentration at 1.5 h in [3] is 8540 ng/mL; in series [4], 1750 ng/mL; in [7], 1620 ng/mL; in series [12] it was 14700 ng/mL; in series [14], 6910 ng/mL; in series [22], 4150 ng/mL. Further, in series [25], the concentration at 1.5 h amounted to 4190 ng/mL. The concentration at 1 h in series [5] came out at 4420 ng/mL; in series [6], 3740 ng/mL; in [8] it was 2050 ng/mL; in series [10], 16400 ng/mL; in series [17] it was 2110 ng/mL; in [20], 7720 ng/mL. Further, the concentration at 1 h in [21] came out at 7640 ng/mL. The concentration at 0.5 h came out at 6090 ng/mL in [9]; 9710 ng/mL in [13]; 15400 ng/mL in [15]; 6130 ng/mL in series [16]; 2960 ng/mL in [23]; 9260 ng/mL in series [24]. The concentration at 0.5 h in series [26] worked out at 2540 ng/mL.

In the case of `NN[14C](=O)c1ccncc1`, in [29], the concentration at 0.5 h came to 4400 ng/g. For the same molecule, the concentration at 1 h in series [30] was determined as 3200 ng/g.
